From ChEMBL document CHEMBL3259610, “Liver S9 Fraction-Derived Metabolites of Curcumin Analogue UBS109” (ACS Med Chem Lett, 2014) come the findings set out here.

The source made the active and inactive calls. The calls are words filed in the database; no cut-off is given here.

Data set [1] is described as follows: Drug level in human liver S9 fraction treated with UBS109 at 1 uM using 1% DMSO measured at 60 mins by LC/MS-MS analysis in presence of NADPH. It counts as ADME, subcellular. Conditions: s9, 1 h. In a few lines:
(§1)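 Compound was incubated in pooled liver S9 fractions (mouse, cynomolgus monkey, human), mostly with NADPH and in 1% DMSO. Human S9 was also run without NADPH, and at 0.2% DMSO. Parent loss and metabolite formation were followed over time by LC–MS/MS, and half-life was derived from parent depletion.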

A short description of data set [2]: Growth inhibition of human TU212 cells after 48 hrs by neutral red dye uptake assay. It counts as functional. Conditions: TU212, 48 h. In a few lines:
(§2)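 TU212 (head and neck SCC) and MDA-MB-231 (breast adenocarcinoma) cells were exposed to compounds at 5 and 10 μM with DMSO below 0.1%. Viability was read by neutral red uptake. Error bars are standard error of the mean, and significance was tested by two-tailed t test.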

The next data set concerns MDA-MB-231. The data set is described as follows: Growth inhibition of human MDA-MB-231 cells after 48 hrs by neutral red dye-based assay. It counts as functional. Conditions: MDA-MB-231, 48 h. An outline of the steps: as §2
Another data set has as its system Liver. Description: Drug level in human liver S9 fraction treated with UBS109 at 1 uM using 1% DMSO measured after 1 hr by LC/MS-MS analysis in absence of NADPH. It counts as ADME. The conditions noted are these: s9, 1 h. An outline of the steps:
as §1

Data set [3] deals with Blood. The data set is described as follows: Drug level in human whole blood treated with UBS109 at 1 uM after 2 hrs by LC/MS-MS analysis. It counts as ADME, tissue-based.
Data set [4] is described as follows: Drug level in Beagle dog whole blood treated with UBS109 at 1 uM after 2 hrs by LC/MS-MS analysis. It counts as ADME, tissue-based, Canis lupus familiaris.
Data set [5] can be described thus: Drug level in cynomolgus monkey whole blood treated with UBS109 at 1 uM after 2 hrs by LC/MS-MS analysis. It counts as ADME, tissue-based, Macaca fascicularis.
A short description of data set [6]: Drug level in CD1 mouse liver S9 fraction treated with UBS109 at 1 uM using 1% DMSO measured after 60 mins by LC/MS-MS analysis in presence of NADPH. In kind it is ADME, subcellular. The conditions noted are these: s9, 1 h. In a few lines: as §1
The nature of data set [7]: Drug metabolism in human liver S9 fraction assessed as (E)-1-methyl-3-(2-pyridinylmethyl)-5-(2-pyridinylmethylidene)-4-piperidone formation at 1 uM using 1% DMSO measured at 60 mins by LC/MS-MS analysis in presence of NADPH. In kind it is ADME, subcellular. Conditions: s9, 1 h. An outline of the steps: as §1
A short description of data set [8]: Drug metabolism in human liver S9 fraction assessed as (E)-1-methyl-3,5-bis(2-pyridinylmethylidene)-4-hydroxypiperidine formation at 1 uM using 1% DMSO measured at 60 mins by LC/MS-MS analysis in presence of NADPH. It counts as ADME, subcellular. Conditions: s9, 1 h. In a few lines:
as §1

For the next data set, the system named is TU212. Description: Cytotoxicity against human TU212 cells assessed as cell viability at 5 to 10 uM after 48 hrs by neutral red dye uptake assay. In kind it is functional, cell-based. In a few lines:
as §2

Data set [9] is described as follows: Half life in cynomolgus monkey liver S9 fraction at 1 uM using 1% DMSO. In kind it is ADME, subcellular, Macaca fascicularis. An outline of the steps: as §1
A short description of data set [10]: Half life in CD1 mouse liver S9 fraction at 1 uM using 1% DMSO. In kind it is ADME, subcellular. In a few lines:
as §1

Data set [11] can be described thus: Half life in human liver S9 fraction at 2 uM using 0.2% DMSO in presence of NADPH. It counts as ADME, subcellular. An outline of the steps: as §1
Data set [12] can be described thus: Metabolic stability in human liver S9 fraction assessed as remaining compound level at 2 uM using 0.2% DMSO measured after 1 hr by LC/MS-MS analysis in presence of NADPH. It counts as ADME, subcellular. The conditions noted are these: read-out: Stability. An outline of the steps: as §1
Data set [13] can be described thus: Metabolic stability in human liver S9 fraction assessed as remaining compound level at 2 uM using 0.2% DMSO measured after 1 hr by LC/MS-MS analysis in absence of NADPH. Conditions: read-out: Stability. In kind it is ADME. An outline of the steps: as §1
The nature of data set [14]: Drug metabolism in human liver S9 fraction assessed as (E)-1-methyl-3-(2-pyridinylmethyl)-5-(2-pyridinylmethylidene)-4-piperidone formation at 1 uM using 1% DMSO measured after 1 hr by LC/MS-MS analysis in absence of NADPH. It counts as ADME. The conditions noted are these: s9, 1 h. An outline of the steps: as §1
Data set [15] can be described thus: Drug metabolism in human liver S9 fraction assessed as (E)-1-methyl-3,5-bis(2-pyridinylmethylidene)-4-hydroxypiperidine formation at 1 uM using 1% DMSO measured after 1 hr by LC/MS-MS analysis in absence of NADPH. Conditions: s9, 1 h. In kind it is ADME. An outline of the steps:
as §1

Data set [16] is described as follows: Drug metabolism in Beagle dog whole blood assessed as (E)-1-methyl-3-(2-pyridinylmethyl)-5-(2-pyridinylmethylidene)-4-piperidone formation at 1 uM after 2 hrs by LC/MS-MS analysis. In kind it is ADME, tissue-based, Canis lupus familiaris.
Data set [17] concerns Blood. The data set is described as follows: Drug metabolism in human whole blood assessed as (E)-1-methyl-3-(2-pyridinylmethyl)-5-(2-pyridinylmethylidene)-4-piperidone formation at 1 uM after 2 hrs by LC/MS-MS analysis. It counts as ADME, tissue-based.
Data set [18] can be described thus: Drug metabolism in cynomolgus monkey whole blood assessed as (E)-1-methyl-3-(2-pyridinylmethyl)-5-(2-pyridinylmethylidene)-4-piperidone formation at 1 uM after 2 hrs by LC/MS-MS analysis. In kind it is ADME, tissue-based, Macaca fascicularis.
A short description of data set [19]: Elimination half life in mouse. It counts as ADME, organism-based. The conditions noted are these: in vivo, read-out: beta t1/2 (converted).
Data set [20] is described as follows: Plasma protein binding in mouse. Conditions: read-out: PPB (converted). It counts as ADME, organism-based.
The nature of data set [21]: Drug metabolism in Sprague-Dawley rat liver S9 fraction at 1 uM using 1% DMSO measured after 60 mins by LC/MS-MS analysis in presence of NADPH. In kind it is ADME, subcellular. Conditions: s9, 1 h.
A short description of data set [22]: Drug metabolism in CD1 mouse liver S9 fraction assessed as (E)-1-methyl-3-(2-pyridinylmethyl)-5-(2-pyridinylmethylidene)-4-piperidone formation at 1 uM using 1% DMSO measured at 60 mins by LC/MS-MS analysis in presence of NADPH. It counts as ADME, subcellular. The conditions noted are these: s9, 1 h. In a few lines: as §1
Data set [23] in a line: Half life in human liver S9 fraction at 2 uM in absence of NADPH.
The nature of data set [24]: Elimination half life in ND4 Swiss Webster mouse at 12.5 to 25 mg/kg, ip. In kind it is ADME, organism-based. Also noted: dose 12.5-25 mg/kg, route intraperitoneal. The conditions noted are these: in vivo, read-out: beta t1/2.

Regarding `CN1C/C(=C\c2ccccn2)C(=O)C(Cc2ccccn2)C1` (configuration not stated), the Drug metabolism entry (in [1]; in the data set on Liver; with Blood [3]; in data set [4]; in data set [5]; in data set [6]) was “metabolite_detected” throughout. The GI50 was greater than 10 µM in [2] and greater than 5 µM in the data set on MDA-MB-231.

Regarding `CN1C/C(=C\c2ccccn2)C(=O)/C(=C/c2ccccn2)C1`, the Drug metabolism result (in [7]; in [8]; in data set [14]; in [15]; in data set [16]; in the data set with Blood [17]) was “metabolite_detected” throughout. In addition, the Drug metabolism entry in [18], in [21] and in data set [22] was “metabolite_detected” in each case. Also, the outcome in the data set on TU212 was Active. The half-life at 1 µM in data set [9] amounted to 8 min; in [10], 38 min. Also, the half-life at 2 µM in data set [11] was 9 min; in [23] it was 18 min. In addition, the remaining at 1 h, 2 µM worked out at 4.1% in [12] and 27.6% in data set [13]. Moreover, the half-life in data set [19] was 240 min. In addition, the fraction unbound in data set [20] was 0.06.

In the case of `CN1C/C(=C\c2ccccn2)C(O)/C(=C/c2ccccn2)C1` (configuration not stated), the Drug metabolism result (in [1]; with Liver) was “metabolite_detected” in each case. The GI50 (in data set [2]; with MDA-MB-231) was greater than 10 µM in each case.

As to `O=C1/C(=C/c2ccccc2F)CNC/C1=C\c1ccccc1F`, the half-life in data set [19] was 60 min.

Turning to `O=C1/C(=C/c2ccccn2)CNC/C1=C\c1ccccn1`, the half-life in data set [24] is no more than 1 min.

As a reminder, the GI50 is the concentration at which growth is held to half of that of the control.
